From ChEMBL document CHEMBL3085691, “Discovery of tryptanthrin derivatives as potent inhibitors of indoleamine 2,3-dioxygenase with therapeutic activity in Lewis lung cancer (LLC) tumor-bearing mice” (J Med Chem, 2013)
Activity calls are given as the source filed them. No cut-off for these calls is given here.

Tests used:
[1] = target: T1, Indoleamine 2,3-dioxygenase 1 (Homo sapiens, UniProt P14902); assay: Uncompetitive inhibition of human recombinant IDO1 using L-tryptophan as substrate
In short: (§1)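 Reversibility and inhibition mode taken from kinetic graphical plots of recombinant human IDO-1 activity. The enzyme assay used a methylene blue/ascorbate regeneration system. Ki derived by plotting [S]/V against inhibitor concentration.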
Target sequence in this assay (P14902 whole entry): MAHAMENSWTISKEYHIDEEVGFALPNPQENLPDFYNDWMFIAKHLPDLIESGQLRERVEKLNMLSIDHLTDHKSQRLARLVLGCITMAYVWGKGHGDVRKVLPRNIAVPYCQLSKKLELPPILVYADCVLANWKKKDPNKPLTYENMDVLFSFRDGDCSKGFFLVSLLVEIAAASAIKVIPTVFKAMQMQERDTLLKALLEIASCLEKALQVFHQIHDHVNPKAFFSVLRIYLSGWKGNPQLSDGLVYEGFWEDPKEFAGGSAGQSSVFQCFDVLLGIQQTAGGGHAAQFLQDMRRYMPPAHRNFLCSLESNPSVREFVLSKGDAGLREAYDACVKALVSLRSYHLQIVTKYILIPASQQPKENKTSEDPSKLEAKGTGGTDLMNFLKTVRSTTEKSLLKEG

[2] = target: T1, Indoleamine 2,3-dioxygenase 1; assay: Inhibition of human IDO1 expressed in HEK293 cells assessed as kynurenine release after 5 hrs by spectrophotometry; assay type: cell-based
[3] = DPPH radical scavenging activity assessed as reducing ability at 5 to 160 uM after 30 mins by spectrophotometry; conditions: 0.5 h
[4] = target: T1, Indoleamine 2,3-dioxygenase 1; assay: Inhibition of human recombinant IDO1 using L-tryptophan as substrate
Target sequence in this assay (P14902 whole entry): as above

[5] = target: T1, Indoleamine 2,3-dioxygenase 1; assay: Competitive inhibition of human recombinant IDO1 using L-tryptophan as substrate
Target sequence in this assay (P14902 whole entry, looked up): as the sequence (P14902 whole entry) above

Mus musculus [6] = assay: Upregulation of IDO1 expression in cytoplasm of C57BL/6 mouse tumor allografted with mouse LLC cells at 200 mg/kg, po qd after 14 days by immunohistochemical analysis; assay type: functional, organism-based; parameters: dose 200 mg/kg
In short: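 LLC allografts in C57BL/6 mice, sc at 2 × 10^6 cells. Oral dosing once daily at 200 mg/kg or 0.5% CMC vehicle from 5 mm tumor diameter for 14 days. Tumors and TDLNs cut into 5 μm sections with heat antigen retrieval. Rabbit Foxp3 Ab (1/100) or mouse IDO-1 Ab (1/50) applied 1 h, then Alexa Fluor secondary 30 min. Nuclei counterstained; imaged at ×200.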

Mus musculus [7] = assay: Reduction of Foxp3 expression in nucleus of C57BL/6 mouse tumor allografted with mouse LLC cells at 200 mg/kg, po qd after 14 days by immunohistochemical analysis
[8] = system: Lewis lung carcinoma cell line; assay: Antitumor activity against mouse LLC cells allografted in C57BL/6 mouse assessed as reduction in tumor volume at 200 mg/kg, po qd after 14 days; assay type: functional; conditions: 336 h, read-out: TGI
[9] = target: T1, Indoleamine 2,3-dioxygenase 1; assay: Binding affinity to human IDO1 by SPR assay
In short: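 SPR at 25 °C on purified human IDO-1 immobilized on a CM5 sensor chip, compound injected at a series of concentrations. Running buffer PBS with 0.1% dodecylmaltoside, 0.05 mM EDTA and 5% DMSO, pH 7.4. KD taken as the equilibrium dissociation constant from instrument evaluation.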
Target sequence in this assay (P14902 whole entry): as above

Mus musculus [10] = assay: In vivo inhibition of IDO1 in C57BL/6 mouse allografted with mouse LLC cells assessed as kynurenine to tryptophan ratio in plasma at 200 mg/kg, po qd after 14 days by HPLC analysis relative to control; assay type: functional, organism-based; parameters: dose 200 mg/kg
In short: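 C57BL/6 mice, 8 weeks old, given 2 × 10^6 LLC cells sc in right forelimb and randomized to three groups. Oral dosing once daily from 5 mm tumor diameter with 0.5% CMC vehicle or 200 mg/kg. Plasma taken after 14 days. Trp and Kyn measured by HPLC and Kyn/Trp ratio calculated, n = 9−10. One-way ANOVA against vehicle.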

[11] = target: T1, Indoleamine 2,3-dioxygenase 1; assay: Mixed competitive inhibition of human recombinant IDO1 using L-tryptophan as substrate; in short: as §1
Target sequence in this assay (P14902 whole entry): as above

[12] = DPPH radical scavenging activity assessed as reducing ability at […] after 30 mins by spectrophotometry; assay type: physicochemical; conditions: 0.5 h
In short: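 Tryptanthrins at 5, 10, 20, 40, 80 or 160 μM in DMSO (100 μL) mixed with 100 μL DPPH radical (100 μM in ethanol, acetate-buffered pH 5.5). Absorbance at 517 nm read after 30 min gentle shaking in the dark. Ascorbic acid as reference. Triplicates.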

Row | Compound | IC50 [1] | Ki [1] | IC50 [2] | Activity [3] | also measured
1 | O=C1c2cc(F)ccc2N[C@H]2[C@H](O)c3ccccc3N12 | – | – | – | – | IC50 [4]: 451 µM
2 | O=C1c2cc(Cn3cc(-c4ccccc4)nn3)ccc2-n2c1nc1ccc(F)cc1c2=O | – | – | – | – | inhibition [5]: inactive; inhibition [2]: inactive
3 | O=C1c2ccccc2N[C@H]2[C@H](O)c3cc(F)ccc3N12 | 6.21 µM | 4.54 µM | 0.0243 µM | – | –
4 | Cc1ccc2c(c1)C(=O)c1nc3ccccc3c(=O)n1-2 | – | – | – | – | IC50 [11]: 121 µM; Ki [11]: 219 µM
5 | O=C1c2cc([N+](=O)[O-])ccc2-n2c1nc1ccccc1c2=O | 0.103 µM | 0.054 µM | – | Not Active | –
6 | O=C1c2ccccc2N[C@H]2[C@H](O)c3ccccc3N12 | 16 µM | 8.58 µM | 0.779 µM | – | –
7 | O=C1O[C@H]([C@@H](O)CO)C(O)=C1O [ASCORBIC ACID] | – | – | – | – | Activity [12]: Active
8 | O=C1c2ccccc2-n2c1nc1ccc(F)cc1c2=O | – | – | – | – | IC50 [4]: 864 µM
9 | O=C1c2cc(F)ccc2-n2c1nc1ccc(F)cc1c2=O | 2.72 µM | 5.48 µM | 0.466 µM | – | –

The next lines start with results.

Row | IC50 [1] | Ki [1] | IC50 [2] | Activity [3] | Compound | also measured
10 | 74.4 µM | 49.4 µM | 0.183 µM | – | O=C1c2ccc(Cl)cc2-n2c1nc1ccccc1c2=O | –
11 | 0.574 µM | 0.389 µM | 0.0539 µM | Not Active | O=C1c2cc(Br)ccc2-n2c1nc1ccccc1c2=O | –
12 | 0.534 µM | 0.161 µM | 0.023 µM | Not Active | O=C1c2cc(F)ccc2-n2c1nc1ccccc1c2=O | Activity (Mus musculus [6]): Active; Activity (Mus musculus [7]): Active; inhibition in vivo at 200 mg/kg [8]: 62%; Kd [9]: 46.8 µM; inhibition (Mus musculus [10]): Active
13 | 8.19 µM | 9.65 µM | 0.0271 µM | Not Active | O=C1c2c(Cl)cccc2-n2c1nc1ccccc1c2=O | –
14 | – | – | 0.0537 µM | Not Active | O=C1c2ccccc2-n2c1nc1ccccc1c2=O [TRYPTANTHRIN] | IC50 [11]: 7.15 µM; Ki [11]: 4.81 µM
